# Measurements: ChEMBL document CHEMBL4689842, “EUbOPEN Chemogenomics Library wave 1” (2021)
# “And” between values parts separate entries of the source, which are not always exact repeats. Equal entries are not always repeated.
# Tested on: HEK-293T
# Assay: Multiplex assay against HEK293T;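 as to Population Tubulin-Different-Phenotype (%): share of the cells with healthy nuclei that show this phenotype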
# Type: toxicity, cell-based
# Conditions: human
# How it was run: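 Cells were classed with CellPathfinder machine-learning gating, first as Hoechst high-intensity objects or normal cells, then (normal cells) as healthy, pyknosed or fragmented nuclei, and finally (pyknosed cells) as mitotic or apoptotic. Staining of live cells at seeding used Hoechst33342, BioTracker Green Microtubule Cytoskeleton Dye, MitoTracker Red and Annexin V Alexa Fluor 680, with imaging on a CQ1 microscope at 37°C and 5% CO2 after compound addition. Tubulin, mitochondrial-mass and membrane-permeability phenotypes are per cents of healthy-nucleus cells.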
# [1] = 12 h, 10 µM, compound concentration 10 uM, replicate 1
# [2] = 12 h, 10 µM, compound concentration 10 uM, replicate 2
# [3] = 24 h, 10 µM, compound concentration 10 uM, replicate 1
# [4] = 24 h, 10 µM, compound concentration 10 uM, replicate 2
# [5] = 12 h, 1 µM, compound concentration 1 uM, replicate 1
# [6] = 12 h, 1 µM, compound concentration 1 uM, replicate 2
# [7] = 24 h, 1 µM, compound concentration 1 uM, replicate 1
# [8] = 24 h, 1 µM, compound concentration 1 uM, replicate 2
structure (smiles),measurement,setting,value
CN(c1ccccc1CNc1nc(Nc2ccc3c(c2)CC(=O)N3)ncc1C(F)(F)F)S(C)(=O)=O,Population Apoptotic (%),[1],20% and 22%
same,Population Fragmented Nuclei (%),[1],24% and 17%
same,Population Healthy Nuclei (%),[1],40% and 71%
same,Population Hoechst High Intensity Objects (%),[1],21% and 10%
same,Population Membrane Permeable-Phenotype (%),[1],10%
same,Population Mitotic Cells (%),[1],80% and 77%
same,Population Normal (%),[1],78% and 89%
same,Population Pyknosed Nuclei (%),[1],35%
same,Total Cell Count,[1],538 and 612
same,Population Apoptotic (%),[2],17%
same,Population Fragmented Nuclei (%),[2],3% and 5%
same,Population Healthy Nuclei (%),[2],85% and 90%
same,Population Membrane Permeable-Phenotype (%),[2],5% and 1%
same,Population Mitochondria Different-Phenotype (%),[2],37%
same,Population Mitotic Cells (%),[2],82%
same,Population Normal (%),[2],92% and 97%
same,Population Pyknosed Nuclei (%),[2],10% and 4%
same,Total Cell Count,[2],896 and 1228
same,Population Apoptotic (%),[3],23% and 26%
same,Population Fragmented Nuclei (%),[3],24% and 15%
same,Population Healthy Nuclei (%),[3],40% and 78%
same,Population Hoechst High Intensity Objects (%),[3],17% and 10%
same,Population Membrane Permeable-Phenotype (%),[3],4% and 9%
same,Population Mitotic Cells (%),[3],76% and 73%
same,Population Normal (%),[3],82% and 89%
same,Total Cell Count,[3],531 and 582
same,Population Apoptotic (%),[4],17% and 15%
same,Population Healthy Nuclei (%),[4],83%
same,Population Hoechst High Intensity Objects (%),[4],8% and 4%
same,Population Membrane Permeable-Phenotype (%),[4],3% and 2%
same,Population Mitochondria Different-Phenotype (%),[4],41%
same,Population Mitotic Cells (%),[4],82% and 84%
same,Population Normal (%),[4],91% and 95%
same,Total Cell Count,[4],898 and 1570
C=CC(=O)Nc1cccc(Sc2nc(Nc3ccc(N4CCN(C)CC4)cc3)ncc2Cl)c1,Population Apoptotic (%),[5],33%
same,Population Fragmented Nuclei (%),[5],28%
same,Population Healthy Nuclei (%),[5],14%
same,Population Hoechst High Intensity Objects (%),[5],16%
same,Population Membrane Permeable-Phenotype (%),[5],22%
same,Population Mitochondria Different-Phenotype (%),[5],15%
same,Population Mitotic Cells (%),[5],66%
same,Population Normal (%),[5],83%
same,Population Pyknosed Nuclei (%),[5],57%
same,Population Tubulin-Different-Phenotype (%),[5],58%
same,Total Cell Count,[5],748
same,Population Apoptotic (%),[6],20%
same,Population Fragmented Nuclei (%),[6],4%
same,Population Healthy Nuclei (%),[6],64%
same,Population Hoechst High Intensity Objects (%),[6],10%
same,Population Membrane Permeable-Phenotype (%),[6],7%
same,Population Mitochondria Different-Phenotype (%),[6],44%
same,Population Mitotic Cells (%),[6],79%
same,Population Normal (%),[6],89%
same,Population Pyknosed Nuclei (%),[6],30%
same,Population Tubulin-Different-Phenotype (%),[6],98%
same,Total Cell Count,[6],1010
same,Population Apoptotic (%),[1],21%
same,Population Fragmented Nuclei (%),[1],26%
same,Population Healthy Nuclei (%),[1],38%
same,Population Hoechst High Intensity Objects (%),[1],21%
same,Population Membrane Permeable-Phenotype (%),[1],10%
same,Population Mitochondria Different-Phenotype (%),[1],13%
same,Population Mitotic Cells (%),[1],78%
same,Population Normal (%),[1],78%
same,Population Pyknosed Nuclei (%),[1],35%
same,Population Tubulin-Different-Phenotype (%),[1],14%
same,Total Cell Count,[1],476
same,Population Apoptotic (%),[2],6%
same,Population Fragmented Nuclei (%),[2],7%
same,Population Healthy Nuclei (%),[2],84%
same,Population Hoechst High Intensity Objects (%),[2],3%
same,Population Membrane Permeable-Phenotype (%),[2],5%
same,Population Mitochondria Different-Phenotype (%),[2],16%
same,Population Mitotic Cells (%),[2],93%
same,Population Normal (%),[2],96%
same,Population Pyknosed Nuclei (%),[2],7%
same,Population Tubulin-Different-Phenotype (%),[2],25%
same,Total Cell Count,[2],1448
same,Population Apoptotic (%),[7],55%
same,Population Fragmented Nuclei (%),[7],34%
same,Population Healthy Nuclei (%),[7],26%
same,Population Hoechst High Intensity Objects (%),[7],14%
same,Population Membrane Permeable-Phenotype (%),[7],18%
same,Population Mitochondria Different-Phenotype (%),[7],12%
same,Population Mitotic Cells (%),[7],44%
same,Population Normal (%),[7],85%
same,Population Pyknosed Nuclei (%),[7],39%
same,Population Tubulin-Different-Phenotype (%),[7],52%
same,Total Cell Count,[7],683
same,Population Apoptotic (%),[8],28%
same,Population Fragmented Nuclei (%),[8],6%
same,Population Healthy Nuclei (%),[8],63%
same,Population Hoechst High Intensity Objects (%),[8],10%
same,Population Membrane Permeable-Phenotype (%),[8],6%
same,Population Mitochondria Different-Phenotype (%),[8],63%
same,Population Mitotic Cells (%),[8],71%
same,Population Normal (%),[8],89%
same,Population Pyknosed Nuclei (%),[8],29%
same,Population Tubulin-Different-Phenotype (%),[8],97%
same,Total Cell Count,[8],914
same,Population Apoptotic (%),[3],26%
same,Population Fragmented Nuclei (%),[3],18%
same,Population Healthy Nuclei (%),[3],64%
same,Population Hoechst High Intensity Objects (%),[3],12%
same,Population Membrane Permeable-Phenotype (%),[3],10%
same,Population Mitochondria Different-Phenotype (%),[3],12%
same,Population Mitotic Cells (%),[3],73%
same,Population Normal (%),[3],87%
same,Population Pyknosed Nuclei (%),[3],17%
same,Population Tubulin-Different-Phenotype (%),[3],30%
same,Total Cell Count,[3],470
same,Population Apoptotic (%),[4],4%
same,Population Fragmented Nuclei (%),[4],20%
same,Population Healthy Nuclei (%),[4],76%
same,Population Hoechst High Intensity Objects (%),[4],4%
same,Population Membrane Permeable-Phenotype (%),[4],7%
same,Population Mitochondria Different-Phenotype (%),[4],2%
same,Population Mitotic Cells (%),[4],95%
same,Population Normal (%),[4],95%
same,Population Pyknosed Nuclei (%),[4],3%
same,Population Tubulin-Different-Phenotype (%),[4],19%
same,Total Cell Count,[4],2375
